Assay results as given in ChEMBL document CHEMBL3860028, “Bioactive Phenanthrene and Bibenzyl Derivatives from the Stems of Dendrobium nobile” (J Nat Prod, 2016).
In brackets after ≈: the same amount, converted by molar mass.

Columns and labels:
[1] = Antifungal activity against Phytophthora parasitica var. nicotianae after 4 to 14 days by serial dilution method; assay type: functional
How it was run: (§1)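 Fungal strains kept on potato dextrose agar. Antifungal activity tested following NCCLS recommendations, with MIC values as the read-out. Prochloraz served as positive control.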

[2] = Antifungal activity against Pestallozzia theae after 4 to 14 days by serial dilution method; assay type: functional; how it was run: as §1
Alternaria citri = assay: Antifungal activity against Alternaria citri after 4 to 14 days by serial dilution method; assay type: functional
How it was run: (§2)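 Fungus maintained on potato dextrose agar. Antifungal activity determined as MIC following NCCLS (National […] for Clinical Laboratory Standards) recommendations, with prochloraz as the reference antifungal.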

[3] = Antifungal activity against Diaporthe medusaea nitschke after 4 to 14 days by serial dilution method; assay type: functional; details: Diaporthe rudis; how it was run: as §1
Colletotrichum truncatum = assay: Antifungal activity against Colletotrichum capsici after 4 to 14 days by serial dilution method; assay type: functional; how it was run: as §1
[4] = Antifungal activity against Ceratocystis paradoxa moreau after 4 to 14 days by serial dilution method; assay type: functional; details: Thielaviopsis; how it was run: as §1
[5] = Cytotoxicity against human MCF7 cells assessed as decrease in cell viability after 6 days by MTT assay; assay type: functional, cell-based; details: MCF7, 144 h
How it was run: (§3)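 Cell lines from College of Pharmacy, Hebei University, grown in DMEM with 5% fetal bovine serum at 37 °C under 5% CO2. Viability read by MTT method, IC50 values derived. Epirubicin served as positive control.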

[6] = Cytotoxicity against human A549 cells assessed as decrease in cell viability after 6 days by MTT assay; assay type: functional, cell-based; details: A549, 144 h; how it was run: as §3
[7] = Antifungal activity against Bipolaris oryzae after 4 to 14 days by serial dilution method; assay type: functional; how it was run: as §2
Alternaria brassicicola = assay: Antifungal activity against Alternaria brassicicola after 4 to 14 days by serial dilution method; assay type: functional; how it was run: as §1
[8] = Cytotoxicity against human HeLa cells assessed as decrease in cell viability after 6 days by MTT assay; assay type: functional, cell-based; details: 144 h; how it was run: as §3
[9] = Antifungal activity against Exserohilum turcicum after 4 to 14 days by serial dilution method; assay type: functional; details: Setosphaeria turcica; how it was run: as §1

Compound | MIC [1] [µM] | MIC [2] [µM] | MIC (Alternaria citri) [µM] | MIC [3] [µM] | MIC (Colletotrichum truncatum) [µM] | MIC [4] [µM] | IC50 [5] [µM] | IC50 [6] [µM] | MIC [7] [µM] | MIC (Alternaria brassicicola) [µM] | IC50 [8] [µM] | MIC [9] [µM]
O=C1C=CC(=O)C2=C1CCc1cc(O)ccc12 | > 400 | > 400 | > 400 | > 400 | > 400 | > 400 | > 10 | > 10 | > 400 | > 400 | > 10 | > 400
COc1cc(O)c2c(c1)CCc1cc(O)c(-c3cc4cccc(O)c4c4c(OC)cc(O)cc34)cc1-2 | > 400 | > 400 | > 400 | > 400 | > 400 | > 400 | > 10 | > 10 | > 400 | > 400 | > 10 | > 400
COc1cc(O)cc2ccc3c(-c4c(O)cc(OC)c5c4ccc4cccc(O)c45)ccc(O)c3c12 | > 400 | > 400 | > 400 | > 400 | > 400 | > 400 | > 10 | > 10 | > 400 | > 400 | > 10 | > 400
COC1=CC(=O)C[C@]2(CCc3cccc(O)c32)C1=O | > 400 | > 400 | > 400 | > 400 | > 400 | > 400 | 9.4 | 9.9 | > 400 | > 400 | 9.8 | > 400
COc1cc(O)cc2ccc3cccc(O)c3c12 [MOSCATIN] | > 400 | > 400 | > 400 | > 400 | > 400 | > 400 | > 10 | > 10 | > 400 | > 400 | > 10 | > 400
COc1cc(O)cc(CCc2ccccc2)c1 | 219 (≈ 50.1 µg/mL) | 219 (≈ 50.1 µg/mL) | 110 (≈ 25 µg/mL) | 219 (≈ 50.1 µg/mL) | 110 (≈ 25 µg/mL) | 110 (≈ 25 µg/mL) | > 10 | > 10 | 110 (≈ 25 µg/mL) | > 400 | > 10 | 110 (≈ 25 µg/mL)
COc1c(O)cc2ccc3c(OC)c(O)ccc3c2c1OC | > 400 | > 400 | > 400 | > 400 | > 400 | > 400 | > 10 | > 10 | > 400 | > 400 | > 10 | > 400
COc1cc(O)c2c(c1)CCc1cc(O)c(-c3c(OC)cc4c(c3O)-c3ccc(O)cc3CC4)cc1-2 | > 400 | > 400 | > 400 | > 400 | > 400 | > 400 | > 10 | > 10 | > 400 | > 400 | > 10 | > 400
